Results from ChEMBL document CHEMBL1649143, “In vitro activities of fluconazole and voriconazole against clinical isolates of Candida spp. determined by disk diffusion testing in Turin, Italy” (2009).
Values after ≈ are worked out from the molar mass of the structure shown.

Key:
Candida parapsilosis [1] = assay: Antifungal activity against Candida parapsilosis assessed as percent susceptible isolates at 25 ug/disc by CLSI M44-A disk diffusion method; type: functional
Summary of the method: (§1)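 Agar disk diffusion per CLSI M44-A on clinical Candida isolates collected in Turin, Italy; 1,024 isolates tested in total. Each isolate was classed as susceptible (S), susceptible-dose dependent (SDD) or resistant (R), and the percentage of isolates per species in each category was reported.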

Candida albicans [2] = assay: Antifungal activity against Candida albicans assessed as percent susceptible isolates at 25 ug/disc by CLSI M44-A disk diffusion method; type: functional; summary of the method: as §1
Cyberlindnera jadinii = assay: Antifungal against Candida utilis assessed as percent susceptible isolates at 25 ug/disc by CLSI M44-A disk diffusion method; type: functional
Summary of the method: (§2)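 Clinical yeast isolates tested by agar disk diffusion per CLSI M44-A. Zone diameters were converted to MICs by an automated zone-reading system applying species-specific linear regression against reference dilution MICs. Isolates were classed as susceptible, susceptible-dose dependent or resistant using CLSI MIC breakpoints, and reported as number and percent susceptible per species.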

Diutina rugosa = assay: Antifungal activity against Candida rugosa assessed as percent susceptible isolates at 25 ug/disc by CLSI M44-A disk diffusion method; type: functional; summary of the method: as §2
Clavispora lusitaniae = assay: Antifungal activity against Candida lusitaniae assessed as percent susceptible isolates at 25 ug/disc by CLSI M44-A disk diffusion method; type: functional; summary of the method: as §2
Candida albicans [3] = assay: Antifungal activity against Candida albicans assessed as percent resistant isolates at 25 ug/disc by CLSI M44-A disk diffusion method; type: functional; summary of the method: as §1
Candida parapsilosis [4] = assay: Antifungal activity against Candida parapsilosis assessed as dose dependent percent susceptible isolates at 25 ug/disc by CLSI M44-A disk diffusion method; type: functional; summary of the method: as §1
Nakaseomyces glabratus [5] = assay: Antifungal activity against Candida glabrata by reference dilution method; type: functional
Candida = assay: Antifungal activity against Candida sp. by reference dilution method; type: functional
Pichia norvegensis [6] = assay: Antifungal activity against Candida norvegensis by reference dilution method; type: functional
Pichia kudriavzevii [7] = assay: Antifungal activity against Candida krusei assessed as dose dependent percent susceptible isolates at 25 ug/disc by CLSI M44-A disk diffusion method; type: functional; summary of the method: as §1
Pichia norvegensis [8] = assay: Antifungal activity against Candida norvegensis assessed as percent resistant isolates at 25 ug/disc by CLSI M44-A disk diffusion method; type: functional; summary of the method: as §1
[Candida] intermedia = Antifungal activity against Candida intermedia assessed as percent susceptible isolates at 25 ug/disc by CLSI M44-A disk diffusion method; type: functional, Sungouiella intermedia; summary of the method: as §2
Nakaseomyces glabratus [9] = assay: Antifungal activity against Candida glabrata assessed as percent susceptible isolates at 25 ug/disc by CLSI M44-A disk diffusion method; type: functional; summary of the method: as §1
Candida albicans [10] = assay: Antifungal activity against Candida albicans assessed as dose dependent percent susceptible isolates at 25 ug/disc by CLSI M44-A disk diffusion method; type: functional; summary of the method: as §1
Candida albicans [11] = assay: Antifungal activity against Candida albicans by reference dilution method; type: functional
[12] = Antifungal activity against Candida humicola assessed as percent susceptible isolates at 25 ug/disc by CLSI M44-A disk diffusion method; type: functional; summary of the method: as §2
Nakaseomyces glabratus [13] = assay: Antifungal activity against Candida glabrata assessed as dose dependent percent susceptible isolates at 25 ug/disc by CLSI M44-A disk diffusion method; type: functional; summary of the method: as §1
Nakaseomyces glabratus [14] = assay: Antifungal activity against Candida glabrata assessed as percent resistant isolates at 25 ug/disc by CLSI M44-A disk diffusion method; type: functional; summary of the method: as §1
Candida tropicalis [15] = assay: Antifungal activity against Candida tropicalis by reference dilution method; type: functional
Pichia norvegensis [16] = assay: Antifungal activity against Candida norvegensis assessed as dose dependent percent susceptible isolates at 25 ug/disc by CLSI M44-A disk diffusion method; type: functional; summary of the method: as §1
Kluyveromyces marxianus [17] = assay: Antifungal activity against Candida kefyr assessed as percent susceptible isolates at 25 ug/disc by CLSI M44-A disk diffusion method; type: functional; summary of the method: as §1
[18] = Antifungal activity against Candida holmii assessed as percent susceptible isolates at 25 ug/disc by CLSI M44-A disk diffusion method; type: functional; details: Kazachstania exigua; summary of the method: as §2
Pichia fermentans = assay: Antifungal activity against Candida lambica assessed as percent susceptible isolates at 25 ug/disc by CLSI M44-A disk diffusion method; type: functional; summary of the method: as §2
Candida tropicalis [19] = assay: Antifungal activity against Candida tropicalis assessed as percent susceptible isolates at 25 ug/disc by CLSI M44-A disk diffusion method; type: functional; summary of the method: as §1
Pichia kudriavzevii [20] = assay: Antifungal activity against Candida krusei assessed as percent resistant isolates at 25 ug/disc by CLSI M44-A disk diffusion method; type: functional; summary of the method: as §1
Kluyveromyces marxianus [21] = assay: Antifungal activity against Candida kefyr assessed as percent resistant isolates at 25 ug/disc by CLSI M44-A disk diffusion method; type: functional; summary of the method: as §1
[22] = Antifungal activity against Candida membranifaciens assessed as percent susceptible isolates at 25 ug/disc by CLSI M44-A disk diffusion method; type: functional; summary of the method: as §2
Kluyveromyces marxianus [23] = assay: Antifungal activity against Candida kefyr by reference dilution method; type: functional
Candida tropicalis [24] = assay: Antifungal activity against Candida tropicalis assessed as dose dependent percent susceptible isolates at 25 ug/disc by CLSI M44-A disk diffusion method; type: functional; summary of the method: as §1
Candida tropicalis [25] = assay: Antifungal activity against Candida tropicalis assessed as percent resistant isolates at 25 ug/disc by CLSI M44-A disk diffusion method; type: functional; summary of the method: as §1
Candida parapsilosis [26] = assay: Antifungal activity against Candida parapsilosis by reference dilution method; type: functional; details: Lodderomyces parapsilosis
Pichia kudriavzevii [27] = assay: Antifungal activity against Candida krusei by reference dilution method; type: functional
Pichia kudriavzevii [28] = assay: Antifungal activity against Candida krusei assessed as percent susceptible isolates at 25 ug/disc by CLSI M44-A disk diffusion method; type: functional; summary of the method: as §1

Structure (SMILES): OC(Cn1cncn1)(Cn1cncn1)c1ccc(F)cc1F [FLUCONAZOLE]
- Activity (Candida parapsilosis [1]): 96%
- Activity (Candida albicans [2]): 98%
- Activity (Cyberlindnera jadinii): 92.9%
- Activity (Diutina rugosa): 92.9%
- Activity (Clavispora lusitaniae): 92.9%
- Activity (Candida albicans [3]): 1%
- Activity (Candida parapsilosis [4]): 4%
- MIC50 (Nakaseomyces glabratus [5]): 4 µg/mL (≈ 13.1 µM)
- MIC90 (Nakaseomyces glabratus [5]): 64 µg/mL (≈ 209 µM)
- MIC50 (Candida): 2 µg/mL (≈ 6.53 µM)
- MIC90 (Candida): 128 µg/mL (≈ 418 µM)
- MIC50 (Pichia norvegensis [6]): 128 µg/mL (≈ 418 µM)
- MIC90 (Pichia norvegensis [6]): 256 µg/mL (≈ 836 µM)
- Activity (Pichia kudriavzevii [7]): 21%
- Activity (Pichia norvegensis [8]): 79%
- Activity ([Candida] intermedia): 92.9%
- Activity (Nakaseomyces glabratus [9]): 82%
- Activity (Candida albicans [10]): 1%
- MIC50 (Candida albicans [11]): 0.5 µg/mL (≈ 1.63 µM)
- MIC90 (Candida albicans [11]): 4 µg/mL (≈ 13.1 µM)
- Activity [12]: 92.9%
- Activity (Nakaseomyces glabratus [13]): 9%
- Activity (Nakaseomyces glabratus [14]): 9%
- MIC50 (Candida tropicalis [15]): 2 µg/mL (≈ 6.53 µM)
- MIC90 (Candida tropicalis [15]): 16 µg/mL (≈ 52.2 µM)
- Activity (Pichia norvegensis [16]): 21%
- Activity (Kluyveromyces marxianus [17]): 96%
- Activity [18]: 92.9%
- Activity (Pichia fermentans): 92.9%
- Activity (Candida tropicalis [19]): 92%
- Activity (Pichia kudriavzevii [20]): 68%
- Activity (Kluyveromyces marxianus [21]): 4%
- Activity [22]: 92.9%
- MIC50 (Kluyveromyces marxianus [23]): 0.25 µg/mL (≈ 0.816 µM)
- MIC90 (Kluyveromyces marxianus [23]): 0.25 µg/mL (≈ 0.816 µM)
- Activity (Candida tropicalis [24]): 3%
- Activity (Candida tropicalis [25]): 5%
- MIC50 (Candida parapsilosis [26]): 0.5 µg/mL (≈ 1.63 µM)
- MIC90 (Candida parapsilosis [26]): 4 µg/mL (≈ 13.1 µM)
- MIC50 (Pichia kudriavzevii [27]): 128 µg/mL (≈ 418 µM)
- MIC90 (Pichia kudriavzevii [27]): 256 µg/mL (≈ 836 µM)
- Activity (Pichia kudriavzevii [28]): 11%
